Test results taken from PubChem BioAssay.
Results filed as inconclusive are left out.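 How the source made its calls, unless noted: active means viability at or below 27.92% in each of two runs, the all-compound median minus 4 SD; inconclusive means no clear call, values can overlap the other calls; inactive means the rest.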

Experiments:
[1] = OD615 S. cerevisiae growth inhibition, permissive medium, pilot counter-assay, permissive growth control for S. cerevisiae lifespan shortening project (AID 705;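 active means growth inhibition above 25% in both replicates, a cutoff set 3 SD above the mean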); settings: OD615, 24 h, at 10 µM, stronger effect = higher value
Outline: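 Test system: Saccharomyces cerevisiae strain carrying genetically modified DeaD replicative-lifespan system; buffer or medium: SC raffinose/galactose permissive medium; dosing: one dose 10 µM, DMSO 0.25% final; times: 24 h exposure, 30 °C; measured by: OD at 615 nm; read-out basis: growth inhibition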

[2] = Restrictive medium S. cerevisiae growth inhibition, OD615, pilot screen of yeast lifespan reduction project, restrictive growth control (AID 706;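 active means growth inhibition above a set limit, 3 SD over mean compound inhibition, in both replicates, cut at about 43% in these data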;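 further: modified DeaD lifespan yeast strain shifted to restrictive glucose medium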); settings: OD615, 48 h, at 10 µM, stronger effect = higher value
Outline: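 material = engineered S. cerevisiae DeaD strain | buffer or medium = glucose-based CSMM-D restrictive medium | dosing = one concentration, 10 µM final, 0.25% DMSO | schedule = 4 h pre-growth plus 48 h compound exposure, 30 °C | detection = OD615 absorbance reading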

[3] = viability gain of MRP-1-high H69AR cells under doxorubicin, pilot screen, MRP-1 activator project, CellTiter-Glo, duplicate (AID 807;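 active means viability increase at or above a cutoff of the median across tested compounds plus 3 SD, cut at about 8.5% in these data, passing the limit was not always enough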;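 further: compound pretreatment 18-22 h then 72 h combined with doxorubicin; 0% = doxorubicin alone and 100% = vehicle without doxorubicin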); settings: H69AR viability with doxorubicin, CellTiter-Glo luminescence; at 10 µM; stronger effect = higher value
[4] = growth suppression of beta-catenin knockout HCT116, pilot screen, human colon tumor cells (AID 823;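 active means cell viability at or below a set limit in both duplicate runs, the limit being the all-compound median minus 4 SD, cut at about 23% in these data, passing the limit was not always enough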;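 further: 0% = wells killed by 20 µM Hyamine and 100% = untreated DMSO cell wells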); settings: CellTiter-Glo, 60 h, at 10 µM, stronger effect = lower value
[5] = growth suppression of PTEN-deleted HCT116, pilot screen, cell-based, HCT116 clonal line, CellTiter-Glo (AID 824); settings: 60 h, at 10 µM, stronger effect = lower value;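 further: 0% = 20 µM Hyamine control and 100% = vehicle cell control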
[6] = inhibitors of the yeast RAM network, pilot screen, dse1pr::URA3 reporter, 5-FOA selection (AID 869;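 active means inhibition over a set limit, the all-compound mean plus 3 SD, in both replicate runs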;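 further: 0% = DMSO wells with no growth and 100% = 10 µM 1-NA-PP1 with full growth; RAM network block rescues cells from 5-FOA so hits raise OD615 growth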); settings: S. cerevisiae dse1pr::URA3 5-FOA growth, OD615, 2 d; at 10 µM; stronger effect = higher value; strain carries analog-sensitive mutant Cbk1 kinase
[7] = RAM signaling pathway blockade in yeast – S. cerevisiae, Pdr1DBD-CYC8 efflux-inhibited sensitized strain, primary screen (AID 1298;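 active means RAM network inhibition above 8.4% in each of two replicates, 3 SD over the compound average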;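 further: 0% = DMSO untreated cells without growth and 100% = 10 µM 1-NA-PP1 full growth; higher means more yeast growth rescued from 5-FOA killing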); settings: S. cerevisiae cbk1-as DSE1-URA3 strain, 5-FOA growth OD615, 2 d; at 50 µM; stronger effect = higher value

Cn1c(=O)cc(N2CCc3ccccc32)[nH]c1=O
inactive: growth inhibition [1] -11.7% | growth inhibition [2] 2.4% | viability increase [3] 0.37% | viability [4] 90.8% | viability [5] 98.1% | inhibition [6] 1.23% | RAM network inhibition [7] -1.11%

O=C(CSc1nnnn1-c1cccc2c1CCCC2)N1CCOCC1
inactive: growth inhibition [1] -3.82% | growth inhibition [2] -27.1% | viability increase [3] -3.02% | viability [4] 95.4% | viability [5] 94.5% | inhibition [6] 0.68% | RAM network inhibition [7] 2.95%

O=C(CNS(=O)(=O)c1ccc(C(=O)N2CCCCC2)cc1)N1CCCCC1
inactive: growth inhibition [1] -11.9% | growth inhibition [2] -18.1% | viability increase [3] 0.86% | viability [4] 93.3% | viability [5] 90.8% | inhibition [6] -0.19% | RAM network inhibition [7] 3.77%

COc1ccc(CCNC(=O)CSc2nnnn2-c2ccccc2)cc1
inactive: growth inhibition [1] 2.08% | growth inhibition [2] -9.2% | viability increase [3] -2.24% | viability [4] 94.7% | viability [5] 88.8% | inhibition [6] 1.33% | RAM network inhibition [7] 6.52%

CC1CN(C(=O)c2cc3ccccc3oc2=O)CC(C)O1 (stereo not given)
inactive: growth inhibition [1] 5.08% | growth inhibition [2] -3.64% | viability increase [3] 0.49% | viability [4] 98.4% | viability [5] 103% | inhibition [6] 0.555% | RAM network inhibition [7] 2.33%

COc1cccc2c(=O)c(C/C=C(/C)Cl)c(C)[nH]c12
inactive: growth inhibition [1] -2.8% | growth inhibition [2] 5.71% | viability increase [3] -2.38% | viability [4] 97.5% | viability [5] 91.6% | inhibition [6] 0.075% | RAM network inhibition [7] -0.16%

CCC(=O)Nc1c2c(nn1-c1ccc(F)cc1)CS(=O)C2 (stereo not given)
inactive: growth inhibition [1] -7.18% | growth inhibition [2] 1.07% | viability increase [3] 0.7% | viability [4] 99.2% | viability [5] 99.5% | inhibition [6] 0.265% | RAM network inhibition [7] 2.18%

CC1CCCCN1CCn1cnc2c([nH]c3ccccc32)c1=O (stereo not given)
inactive: growth inhibition [1] -2.21% | growth inhibition [2] 5.29% | viability increase [3] -4.17% | viability [4] 88.1% | viability [5] 87.4% | inhibition [6] -0.135% | RAM network inhibition [7] 4.11%

Cc1cc(NC(=O)CSc2ccc3nnc(-c4ccccn4)n3n2)no1
inactive: growth inhibition [1] -3.09% | growth inhibition [2] 10.1% | viability increase [3] -1.04% | viability [4] 102% | viability [5] 90.4% | inhibition [6] 0.535% | RAM network inhibition [7] 1.71%

COc1cccc(OC)c1C(=O)Nc1ccc2c(c1)OCCO2
inactive: growth inhibition [1] -8.21% | growth inhibition [2] 0.395% | viability increase [3] -0.21% | viability [4] 99.8% | viability [5] 95.9% | inhibition [6] 1.23% | RAM network inhibition [7] 0.51%

Cc1cc2cc(CNC(=O)c3ccc(Br)o3)ccc2n1C
inactive: growth inhibition [1] -9.25% | growth inhibition [2] -10.3% | viability increase [3] -2.79% | viability [4] 94.2% | viability [5] 92.1% | inhibition [6] 1.93% | RAM network inhibition [7] 9.25%

CN(C)C(=O)c1nnc(Cc2ccc(Cl)cc2)o1
inactive: growth inhibition [1] -8.24% | growth inhibition [2] 7.88% | viability increase [3] 2.17% | viability [4] 98.5% | viability [5] 108% | inhibition [6] 0.31% | RAM network inhibition [7] 7.05%

COc1ccc(C2N(c3ccc(Cl)cc3)C(=O)C3CCCN32)cc1 (stereo not given)
inactive: growth inhibition [1] 1.46% | growth inhibition [2] 0.035% | viability increase [3] 0.55% | viability [4] 101% | viability [5] 99.9% | inhibition [6] 0.915% | RAM network inhibition [7] 0.88%

Cc1ccccc1-c1nc(CN2CCC(C(=O)N3CCN(c4ccccn4)CC3)CC2)c(C)o1
inactive: growth inhibition [1] -7.71% | growth inhibition [2] -18.8% | viability increase [3] -5.67% | viability [4] 61.6% | viability [5] 67.7% | inhibition [6] 1.33% | RAM network inhibition [7] -0.47%

CCOC(=O)Nc1cc(C)c(Cl)cc1OC
inactive: growth inhibition [1] -8.55% | growth inhibition [2] -0.98% | viability increase [3] -2.98% | viability [4] 84.5% | viability [5] 75.7% | inhibition [6] 2.17% | RAM network inhibition [7] 5.3%
